Reference: ChEMBL document CHEMBL1149769, “Synthesis and antimicrobial activity of some novel derivatives of benzofuran: part 2. The synthesis and antimicrobial activity of some novel 1-(1-benzofuran-2-yl)-2-mesitylethanone derivatives” (2008)
In brackets after ≈: the same amount, converted by molar mass.

What was measured:
Format in all cases: functional
[1] = tested on: Escherichia coli; assay: Antimicrobial activity against Escherichia coli ATCC 25922
Outline: (§1)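 Bacteria were subcultured on blood agar for 24 h at 37 °C, then tested by broth microdilution in cation-adjusted Mueller-Hinton broth. Compounds were in DMSO and given as twofold serial dilutions from 1024 down to 1, with a final inoculum of 10^5 CFU/mL. Plates were incubated 48 h at 35 °C. MIC was the lowest concentration preventing visible growth. Growth control was drug-free inoculated broth.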

[2] = tested on: Staphylococcus aureus; assay: Antimicrobial activity against Staphylococcus aureus ATCC 6538; outline: as §1
[3] = tested on: Candida albicans; assay: Antimicrobial activity against Candida albicans ATCC 10231
Outline: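 Yeast was subcultured on Sabouraud dextrose agar for 24 h at 35 °C. It was then tested by NCCLS M27-A broth microdilution in RPMI 1640 buffered with MOPS, pH 7.0. DMSO solutions were diluted twofold from 1024 […]. Final inoculum was 0.5×10^3–2.5×10^3 CFU/mL, read after 48 h at 35 °C. MIC was the lowest concentration visibly inhibiting growth.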

In the case of `Cc1cc(C)c(C/C(=N\OC(=O)c2ccccc2)c2cc3ccccc3o2)c(C)c1`, the MIC [1] was 32 µg/mL (≈ 80.5 µM), the MIC [2] was 4 µg/mL (≈ 10.1 µM) and the MIC [3] was 64 µg/mL (≈ 161 µM).

Work on `Cc1cc(C)c(C/C(=N/OCC(=O)NN)c2cc3ccccc3o2)c(C)c1` yielded an MIC [1] of 64 µg/mL (≈ 175 µM), an MIC [2] of 256 µg/mL (≈ 701 µM) and an MIC [3] of 32 µg/mL (≈ 87.6 µM).

Work on `Cc1cc(C)c(CC(O)c2cc3ccccc3o2)c(C)c1` (stereo unspecified) yielded an MIC [1] of 128 µg/mL (≈ 457 µM), an MIC [2] of 128 µg/mL (≈ 457 µM) and an MIC [3] of 64 µg/mL (≈ 228 µM).

Compound `Cc1cc(C)c(CC(=O)CCl)c(C)c1` has an MIC [1] of 64 µg/mL (≈ 304 µM), an MIC [2] of 16 µg/mL (≈ 75.9 µM) and an MIC [3] of 16 µg/mL (≈ 75.9 µM).

`CCOC(=O)CO/N=C(\Cc1c(C)cc(C)cc1C)c1cc2ccccc2o1` gave an MIC [1] of 256 µg/mL (≈ 675 µM), an MIC [2] of 256 µg/mL (≈ 675 µM) and an MIC [3] of 256 µg/mL (≈ 675 µM).

With `Cc1cc(C)c(C/C(=N/O)c2cc3ccccc3o2)c(C)c1` the MIC [1] was 128 µg/mL (≈ 436 µM), the MIC [2] was 128 µg/mL (≈ 436 µM) and the MIC [3] was 128 µg/mL (≈ 436 µM).

For `CO/N=C(\Cc1c(C)cc(C)cc1C)c1cc2ccccc2o1`, the MIC [1] was 128 µg/mL (≈ 416 µM), the MIC [2] was 256 µg/mL (≈ 833 µM) and the MIC [3] was 64 µg/mL (≈ 208 µM).

`OC(Cn1cncn1)(Cn1cncn1)c1ccc(F)cc1F` [FLUCONAZOLE] showed an MIC [3] of 0.25 µg/mL (≈ 0.816 µM).

`Cc1cc(C)c(CC(O)CCl)c(C)c1` (stereo unspecified) showed an MIC [1] of 64 µg/mL (≈ 301 µM), an MIC [2] of 128 µg/mL (≈ 602 µM) and an MIC [3] of 32 µg/mL (≈ 150 µM).

`Cc1cc(C)c(C/C(=N/NC(N)=O)c2cc3ccccc3o2)c(C)c1` was tested, and the MIC [1] was 64 µg/mL (≈ 191 µM), the MIC [2] was 128 µg/mL (≈ 382 µM) and the MIC [3] was 64 µg/mL (≈ 191 µM).

In the case of `C[C@@H](O)[C@H]1C(=O)N2C(C(=O)O)=C(S[C@@H]3CN[C@H](C(=O)N(C)C)C3)[C@H](C)[C@H]12` [MEROPENEM], the MIC [1] was 0.125 µg/mL (≈ 0.326 µM) and the MIC [2] was 1 µg/mL (≈ 2.61 µM).

In the case of `Cc1cc(C)c(CC(=O)CSC#N)c(C)c1`, the MIC [1] was 256 µg/mL (≈ 1100 µM), the MIC [2] was 256 µg/mL (≈ 1100 µM) and the MIC [3] was 32 µg/mL (≈ 137 µM).

`Cc1cc(C)c(C/C(=N\OC(=O)Cc2ccccc2)c2cc3ccccc3o2)c(C)c1` was tested, and the MIC [1] was 128 µg/mL (≈ 311 µM), the MIC [2] was 256 µg/mL (≈ 622 µM) and the MIC [3] was 128 µg/mL (≈ 311 µM).
